System: Fibroblast
Assay: Multiplex assay against human fibroblast
Type: toxicity, cell-based
In short: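 Live cells were stained at seeding with Hoechst33342, BioTracker Green Microtubule Cytoskeleton Dye, MitoTracker Red and Annexin V Alexa Fluor 680, then imaged on a CQ1 microscope at 37°C and 5% CO2 after compound addition. CellPathfinder machine-learning gating split cells into Hoechst high-intensity objects or normal cells. Normal cells were split into healthy, pyknosed or fragmented nuclei, and pyknosed cells into mitotic or apoptotic. Tubulin, mitochondrial-mass and membrane-permeability phenotypes are per cents of healthy-nucleus cells.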

[1] = 12 h, 1 µM, compound concentration 1 uM, replicate 1
[2] = 12 h, 1 µM, compound concentration 1 uM, replicate 2
[3] = 12 h, 10 µM, compound concentration 10 uM, replicate 1
[4] = 12 h, 10 µM, compound concentration 10 uM, replicate 2
[5] = 24 h, 1 µM, compound concentration 1 uM, replicate 1
[6] = 24 h, 1 µM, compound concentration 1 uM, replicate 2
[7] = 24 h, 10 µM, compound concentration 10 uM, replicate 1
[8] = 24 h, 10 µM, compound concentration 10 uM, replicate 2

Cc1cn(-c2cc(NC(=O)c3ccc4c(c3)CN(c3cncnc3)C[C@@H]4C)cc(C(F)(F)F)c2)cn1
Population Apoptotic (%) [1]: 81% | Population Fragmented Nuclei (%) [1]: 31% | Population Healthy Nuclei (%) [1]: 50% | Population Hoechst High Intensity Objects (%) [1]: 15% | Population Membrane Permeable-Phenotype (%) [1]: 7% | Population Mitochondria Different-Phenotype (%) [1]: 4% | Population Mitotic Cells (%) [1]: 18% | Population Normal (%) [1]: 84% | Population Pyknosed Nuclei (%) [1]: 17% | Population Tubulin-Different-Phenotype (%) [1]: 9% | Total Cell Count [1]: 147 | Population Apoptotic (%) [2]: 42% | Population Fragmented Nuclei (%) [2]: 58% | Population Healthy Nuclei (%) [2]: 31% | Population Hoechst High Intensity Objects (%) [2]: 30% | Population Membrane Permeable-Phenotype (%) [2]: 0% | Population Mitochondria Different-Phenotype (%) [2]: 9% | Population Mitotic Cells (%) [2]: 57% | Population Normal (%) [2]: 70% | Population Pyknosed Nuclei (%) [2]: 10% | Population Tubulin-Different-Phenotype (%) [2]: 22% | Total Cell Count [2]: 100 | Population Apoptotic (%) [3]: 71% | Population Fragmented Nuclei (%) [3]: 33% | Population Healthy Nuclei (%) [3]: 49% | Population Hoechst High Intensity Objects (%) [3]: 13% | Population Mitochondria Different-Phenotype (%) [3]: 5% | Population Mitotic Cells (%) [3]: 28% | Population Normal (%) [3]: 86% | Population Pyknosed Nuclei (%) [3]: 17% | Population Tubulin-Different-Phenotype (%) [3]: 23% | Total Cell Count [3]: 141 | Population Apoptotic (%) [4]: 75% | Population Fragmented Nuclei (%) [4]: 67% | Population Healthy Nuclei (%) [4]: 18% | Population Hoechst High Intensity Objects (%) [4]: 36% | Population Membrane Permeable-Phenotype (%) [4]: 10% | Population Mitochondria Different-Phenotype (%) [4]: 50% | Population Mitotic Cells (%) [4]: 25% | Population Normal (%) [4]: 63% | Population Pyknosed Nuclei (%) [4]: 14% | Population Tubulin-Different-Phenotype (%) [4]: 40% | Total Cell Count [4]: 87 | Population Apoptotic (%) [5]: 92% | Population Fragmented Nuclei (%) [5]: 35% | Population Healthy Nuclei (%) [5]: 45% | Population Hoechst High Intensity Objects (%) [5]: 19% | Population Membrane Permeable-Phenotype (%) [5]: 11% | Population Mitochondria Different-Phenotype (%) [5]: 1% | Population Mitotic Cells (%) [5]: 7% | Population Normal (%) [5]: 80% | Population Pyknosed Nuclei (%) [5]: 19% | Population Tubulin-Different-Phenotype (%) [5]: 7% | Total Cell Count [5]: 172 | Population Apoptotic (%) [6]: 42% | Population Fragmented Nuclei (%) [6]: 51% | Population Healthy Nuclei (%) [6]: 37% | Population Hoechst High Intensity Objects (%) [6]: 28% | Population Membrane Permeable-Phenotype (%) [6]: 13% | Population Mitochondria Different-Phenotype (%) [6]: 8% | Population Mitotic Cells (%) [6]: 57% | Population Normal (%) [6]: 71% | Population Pyknosed Nuclei (%) [6]: 11% | Population Tubulin-Different-Phenotype (%) [6]: 17% | Total Cell Count [6]: 87 | Population Apoptotic (%) [7]: 66% | Population Fragmented Nuclei (%) [7]: 36% | Population Healthy Nuclei (%) [7]: 48% | Population Hoechst High Intensity Objects (%) [7]: 16% | Population Membrane Permeable-Phenotype (%) [7]: 3% | Population Mitochondria Different-Phenotype (%) [7]: 10% | Population Mitotic Cells (%) [7]: 33% | Population Normal (%) [7]: 83% | Population Pyknosed Nuclei (%) [7]: 15% | Population Tubulin-Different-Phenotype (%) [7]: 26% | Total Cell Count [7]: 161 | Population Apoptotic (%) [8]: 57% | Population Fragmented Nuclei (%) [8]: 66% | Population Healthy Nuclei (%) [8]: 20% | Population Hoechst High Intensity Objects (%) [8]: 36% | Population Membrane Permeable-Phenotype (%) [8]: 9% | Population Mitochondria Different-Phenotype (%) [8]: 18% | Population Mitotic Cells (%) [8]: 42% | Population Normal (%) [8]: 63% | Population Pyknosed Nuclei (%) [8]: 12% | Population Tubulin-Different-Phenotype (%) [8]: 36% | Total Cell Count [8]: 85
